Assay results as given in ChEMBL document CHEMBL5331136, “Design, Synthesis, and Biological Evaluation of Novel Spiro Imidazobenzodiazepines to Identify Improved Inhaled Bronchodilators” (J Med Chem, 2023).
Values after ≈ are worked out from the molar mass of the structure shown. Active and inactive are the calls of the source. The rule behind the calls is not given here.

Legend:
[1] = Aqueous solubility of the compound at […] under shaking condition for 24 hrs by UV absorbance based analysis; format: physicochemical; details: for solubility: buffer, 24 h; for solubility at 24 h: aqueous
[2] = tested on: HEK293; test: Cytotoxicity against HEK293 cells assessed as lethal dose measured after 18 hrs by CellTiter-Glo assay; format: functional; details: Homo sapiens, read-out: LD50 (the source's name)
Outline: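 HEK293T cells grown in DMEM/high glucose with NEAA, HEPES, pen/strep, 10% heat-inactivated FBS. Plated 15,000 cells/well, then 4 h at 37 °C, 5% CO2. Compound added as 1:3 serial dilutions, top final concentration 300 µM. After 18 h, read luminescence by CellTiter-Glo. DMSO negative control, aminoketone positive control. Three independent experiments in quadruplicate, variable-slope nonlinear regression.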

[3] = molecular target: GABA-A receptor; anion channel (Rattus norvegicus) (UniProt O09028+P15431+P18506+P18508+P19969+P20236+P23574+P23576+P28471+P28473+P30191+P62813+P63079+P63138+Q91ZM7+Q9ES14); test: Displacement of [3H]flunitrazepam from GABAA receptor in rat brain extract at 10 uM relative to control; format: tissue-based
[4] = molecular target: GABA-A receptor; anion channel; test: Displacement of [3H]flunitrazepam from GABAA receptor in rat brain extract; format: tissue-based
[5] = Metabolic stability in mouse liver S9 fraction assessed as parent compound remaining at 10 uM measured after 120 mins in presence of NADPH by LC-MS/MS analysis; format: ADME, subcellular; details: read-out: Stability
[6] = Metabolic stability in mouse liver S9 fraction assessed as parent compound remaining at 10 uM measured after 120 mins in presence of UDP-glucuronic acid by LC-MS/MS analysis; format: ADME, subcellular; details: read-out: Stability
Outline: (§1)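 Liver S9 (human or mouse), protein 0.5 mg/mL, compound 10 µM (from 1 mM DMSO stock), phosphate buffer pH 7.4, […], alamethicin 0.0225 mg/mL final. Preincubated 5 min at 37 °C, then S9 added. Aliquots at 0 and 120 min quenched in cold methanol with 5 µM 4,5-diphenylimidazole internal standard. Parent remaining from LC-MS/MS peak-area ratio. Two independent assays in triplicate (n = 6).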

[7] = Metabolic stability in human liver S9 fraction assessed as parent compound remaining at 10 uM measured after 120 mins in presence of NADPH by LC-MS/MS analysis; format: ADME, subcellular; details: for remaining at 2 h, 10 µM: liver S9 fraction, read-out: Stability
[8] = Metabolic stability in human liver S9 fraction assessed as parent compound remaining at 10 uM measured after 120 mins in presence of UDP-glucuronic acid by LC-MS/MS analysis; format: ADME, subcellular; details: read-out: Stability; outline: as §1
[9] = Inhibition of sensorimotor coordination in Swiss Webster mouse at 40 mg/kg, po measured after 10 to 30 mins by rotarod analysis; format: toxicity, organism-based; details: in vivo, time 10-30 min
Outline: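 Female Swiss Webster mice, 10 weeks old, trained on rotarod at 15 rpm for 3 min. Single oral gavage, 100 µL, in 2.5% PEG400/97.5% 2% HPMC. Tested 3 min at 10, 30 and 60 min after dosing; fall time recorded at second fall. n = 12, two-way repeated-measures ANOVA with Bonferroni posttest.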

[10] = tested on: Trachea; test: Induction of smooth muscle relaxation in Hartley guinea pig trachea ring assessed as reduction in substance P induced smooth muscle constriction at 25 uM measured after 30 mins; format: functional, tissue-based; details: Cavia porcellus
[11] = tested on: Mus musculus; test: Induction of bronchodilation in A/J mouse assessed as reduction in sRaw values at 7.2 mg/kg administered as nebulized compound; format: functional, organism-based
Outline: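 Female A/J mice, no allergen sensitization, trained 5 days in a double-chamber plethysmograph while conscious. Compound nebulized in PBS at 7.2 mg/kg, then five nebulized methacholine challenges (in water). Each nebulization under 1 min, 3 min recording, 1 min pause. sRaw calculated per interval. n = 12, two-way repeated-measures ANOVA against vehicle.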

## O=C(O)c1ncn2c1C1(CC1)N=C(c1ccccc1F)c1cc(Br)ccc1-2
[1]
  solubility: 8200 µM (≈ 3500 µg/mL)
[2]
  CC50: > 300 µM
[3]
  Activity: 97%
[4]
  IC50: 9 µM
[5]
  remaining at 2 h, 10 µM: 120%
[6]
  remaining at 2 h, 10 µM: 90%
[7]
  remaining at 2 h, 10 µM: 104%
[8]
  remaining at 2 h, 10 µM: 69%
[9]
  Activity: Non-Toxic
[10]
  Activity: Active
[11]
  Activity: Active

## CC1(C)N=C(c2ccccc2F)c2cc(Br)ccc2NC1=O
[1]
  solubility: 319 µM (≈ 115 µg/mL)
[2]
  CC50: > 150 µM
[3]
  Activity: 70%

## O=C(O)c1ncn2c1C1(CC1)N=C(c1ccccc1F)c1cc(C3CC3)ccc1-2
[1]
  solubility: 12800 µM (≈ 4960 µg/mL)
[2]
  CC50: > 300 µM
[3]
  Activity: 58%
[5]
  remaining at 2 h, 10 µM: 102%
[6]
  remaining at 2 h, 10 µM: 95%
[7]
  remaining at 2 h, 10 µM: 107%
[8]
  remaining at 2 h, 10 µM: 96%
[9]
  Activity: Non-Toxic

## C#Cc1ccc2c(c1)C(c1ccccc1F)=NC1(CC1)c1c(C(=O)O)ncn1-2
[1]
  solubility: 40300 µM (≈ 15000 µg/mL)
[2]
  CC50: > 300 µM
[3]
  Activity: 55%
[5]
  remaining at 2 h, 10 µM: 108%
[6]
  remaining at 2 h, 10 µM: 113%
[7]
  remaining at 2 h, 10 µM: 106%
[8]
  remaining at 2 h, 10 µM: 93%
[9]
  Activity: Non-Toxic
[10]
  Activity: Active
[11]
  Activity: Active

## O=C(O)c1ncn2c1C1(CCC1)N=C(c1ccccc1F)c1cc(Br)ccc1-2
[1]
  solubility: 58700 µM (≈ 25800 µg/mL)
[2]
  CC50: > 300 µM
[3]
  Activity: 59%
[4]
  IC50: 1830 µM
[5]
  remaining at 2 h, 10 µM: 90%
[6]
  remaining at 2 h, 10 µM: 91%
[7]; s9, 2 h, 10 µM
  Stability: 122%
[8]
  remaining at 2 h, 10 µM: 113%
[9]
  Activity: Non-Toxic
[11]
  Activity: inactive

## CCC1N=C(c2ccccc2F)c2cc(Br)ccc2NC1=O (racemic)
[1]
  solubility at 24 h: 397 µM (≈ 143 µg/mL)
[2]
  CC50: > 150 µM
[3]
  Activity: 95%
[4]
  IC50: 134 µM

## O=C(O)c1ncn2c1C1(CCCCC1)N=C(c1ccccc1F)c1cc(Br)ccc1-2
[1]
  solubility: 46900 µM (≈ 22000 µg/mL)
[2]
  CC50: > 300 µM
[3]
  Activity: 24%
[5]
  remaining at 2 h, 10 µM: 111%
[6]
  remaining at 2 h, 10 µM: 78%
[7]
  remaining at 2 h, 10 µM: 107%
[8]
  remaining at 2 h, 10 µM: 106%
[9]
  Activity: Non-Toxic
[10]
  Activity: Active
[11]
  Activity: inactive

## O=C(O)c1ncn2c1C1(CC1)N=C(c1ccccc1F)c1ccccc1-2
[1]
  solubility: 15100 µM (≈ 5240 µg/mL)
[2]
  CC50: > 300 µM
[3]
  Activity: 74%
[5]
  remaining at 2 h, 10 µM: 108%
[6]
  remaining at 2 h, 10 µM: 99%
[7]
  remaining at 2 h, 10 µM: 106%
[8]
  remaining at 2 h, 10 µM: 96%
[9]
  Activity: Non-Toxic
[10]
  Activity: Active
[11]
  Activity: Active

## CCOC(=O)c1ncn2c1C(CC)N=C(c1ccccc1F)c1cc(Br)ccc1-2 (racemic)
[1]
  solubility at 24 h: 417 µM (≈ 190 µg/mL)
[2]
  CC50: > 300 µM
[3]
  Activity: 61%
[4]
  IC50: 175 µM

## O=C(O)c1ncn2c1C1(CCCC1)N=C(c1ccccc1F)c1cc(Br)ccc1-2
[1]
  solubility: 46700 µM (≈ 21200 µg/mL)
[2]
  CC50: > 300 µM
[3]
  Activity: 2%
[5]
  remaining at 2 h, 10 µM: 117%
[6]
  remaining at 2 h, 10 µM: 92%
[7]
  remaining at 2 h, 10 µM: 114%
[8]
  remaining at 2 h, 10 µM: 96%
[9]
  Activity: Non-Toxic
[11]
  Activity: inactive

## CC1(C)N=C(c2ccccc2F)c2cc(Br)ccc2-n2cnc(C(=O)O)c21
[1]
  solubility: 4400 µM (≈ 1880 µg/mL)
[2]
  CC50: > 300 µM
[3]
  Activity: 74%
[5]
  remaining at 2 h, 10 µM: 106%
[6]
  remaining at 2 h, 10 µM: 107%
[7]
  remaining at 2 h, 10 µM: 106%
[8]
  remaining at 2 h, 10 µM: 111%
[9]
  Activity: Non-Toxic
[11]
  Activity: inactive

## O=C1Nc2ccc(Br)cc2C(c2ccccc2F)=NC12CCC2
[1]
  solubility: 109 µM (≈ 40.7 µg/mL)
[2]
  CC50: > 150 µM
[3]
  Activity: 71%

## CCC1N=C(c2ccccc2F)c2cc(Br)ccc2-n2cnc(C(=O)O)c21 (racemic)
[1]
  solubility at 24 h: 77600 µM (≈ 33200 µg/mL)
[2]
  CC50: > 300 µM
[3]
  Activity: 102%
[4]
  IC50: 145 µM
[5]
  remaining at 2 h, 10 µM: 108%
[6]
  remaining at 2 h, 10 µM: 114%
[7]
  remaining at 2 h, 10 µM: 119%
[8]
  remaining at 2 h, 10 µM: 111%
[9]
  Activity: Non-Toxic
[11]
  Activity: Active

## C#Cc1ccc2c(c1)C(c1ccccc1F)=NC1(CC1)C1C(C(=O)OCC)N=CN21 (stereo not given)
[1]
  solubility: 53 µM (≈ 21.3 µg/mL)
[2]
  CC50: > 150 µM
[3]
  Activity: 56%

## CCOC(=O)c1ncn2c1C1(CCC1)N=C(c1ccccc1F)c1cc(Br)ccc1-2
[1]
  solubility: 186 µM (≈ 87.1 µg/mL)
[2]
  CC50: > 120 µM
[3]
  Activity: 83%

## O=C1Nc2ccc(Br)cc2C(c2ccccc2F)=NC12CC2
[1]
  solubility: 321 µM (≈ 115 µg/mL)
[2]
  CC50: > 150 µM
[3]
  Activity: 97%

## CCOC(=O)c1ncn2c1C1(CC1)N=C(c1ccccc1F)c1cc(Cl)ccc1-2
[1]
  solubility: 54 µM (≈ 22.1 µg/mL)
[2]
  CC50: > 150 µM
[3]
  Activity: 34%

## CCOC(=O)c1ncn2c1C(C)(C)N=C(c1ccccc1F)c1cc(Br)ccc1-2
[1]
  solubility: 103 µM (≈ 47 µg/mL)
[2]
  CC50: > 150 µM
[3]
  Activity: 78%

## O=C(O)c1ncn2c1C1(CC1)N=C(c1ccccc1F)c1cc(Cl)ccc1-2
[1]
  solubility: 36200 µM (≈ 13800 µg/mL)
[2]
  CC50: > 300 µM
[3]
  Activity: 18%
[5]
  remaining at 2 h, 10 µM: 101%
[6]
  remaining at 2 h, 10 µM: 98%
[7]
  remaining at 2 h, 10 µM: 103%
[8]
  remaining at 2 h, 10 µM: 103%
[9]
  Activity: Non-Toxic

## O=C1Nc2ccc(Br)cc2C(c2ccccc2F)=NC12CCCC2
[1]
  solubility: 98 µM (≈ 38 µg/mL)
[2]
  CC50: > 120 µM
[3]
  Activity: 13%

## CCOC(=O)c1ncn2c1C1(CC1)N=C(c1ccccc1F)c1cc(C3CC3)ccc1-2
[1]
  solubility: 96 µM (≈ 39.9 µg/mL)
[2]
  CC50: > 120 µM
[3]
  Activity: 22%

## CCOC(=O)c1ncn2c1C1(CCCCC1)N=C(c1ccccc1F)c1cc(Br)ccc1-2
[1]
  solubility: 141 µM (≈ 70 µg/mL)
[2]
  CC50: 96 µM
[3]
  Activity: 74%

## O=C1Nc2ccc(Br)cc2C(c2ccccc2F)=NC12CCCCC2
[1]
  solubility: 94 µM (≈ 37.7 µg/mL)
[2]
  CC50: 87 µM
[3]
  Activity: 33%

## CCOC(=O)c1ncn2c1C1(CCCC1)N=C(c1ccccc1F)c1cc(Br)ccc1-2
[1]
  solubility: 144 µM (≈ 69.5 µg/mL)
[2]
  CC50: 106 µM
[3]
  Activity: 19%

## CCOC(=O)c1ncn2c1C1(CC1)N=C(c1ccccc1F)c1cc(Br)ccc1-2
[1]
  solubility: 141 µM (≈ 64.1 µg/mL)
[2]
  CC50: > 120 µM
[3]
  Activity: 94%

## O=C1Nc2ccc(Cl)cc2C(c2ccccc2F)=NC12CC2
[1]
  solubility: 39 µM (≈ 12.3 µg/mL)
[2]
  CC50: > 150 µM
[3]
  Activity: 90%
